Reference: ChEMBL document CHEMBL5113379, “4-Oxooctahydroquinoline-1(2H)-carboxamides as hepatitis B virus (HBV) capsid core protein assembly modulators” (Bioorg Med Chem Lett, 2022)
Active and inactive are the calls of the source. No cut-off for these calls is given here.

Columns and labels:
Hepatitis B virus = experiment: Antiviral activity against HBV infected in mouse AML12HBV10 cells assessed as reduction in viral replication incubated for 48 hrs and measured by [alpha-32P]UTP-labeled radio-probe based dot blot hybridization assay; type: functional, organism-based
Method in brief: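 The test used the stable HBV line AML12HBV10, derived from immortalized mouse hepatocytes (AML12). HBV replication was measured by dot blot hybridization and EC50 was determined.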

[1] = Cytotoxicity against mouse […] measured by MTT assay; type: toxicity, cell-based, AML12HBV10; details: aml12hbv10
Method in brief: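 Cytotoxicity was measured by MTT assay in the stable HBV line AML12HBV10, derived from immortalized mouse hepatocytes (AML12), and CC50 was determined.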

HepDES19 [2] = experiment: Antiviral activity against HBV infected in human HepDES19 cells assessed reduction of amounts of encapsidated pgRNA 5 uM […] by northern blot hybridization assay; type: functional, cell-based
Method in brief: (§1)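 In tet-inducible HepDES19 cells, pgRNA transcription was induced by tetracycline removal; tet-maintained cells were the negative control. Treatment with DMSO or compound at 2 or 5 μM began 24 h after tet removal and lasted 6 days. Encapsidated pgRNA was detected by Northern blot hybridization, with ribosomal RNA as loading control.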

HepDES19 [3] = experiment: Antiviral activity against HBV infected in human HepDES19 cells assessed as reduction of capsid associated HBV DNA 5 uM measured by agarose gel electrophoresis-based particle gel assay; type: functional, cell-based
Method in brief: (§2)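 HepDES19 cells were kept with tetracycline to block pgRNA transcription (negative control) or without it to induce pgRNA transcription and HBV DNA replication. Compounds (1, 2 or 5 μM) or DMSO were added starting 24 h after tet removal and kept for 6 days.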

[4] = Metabolic stability in human liver microsomes assessed as half-life; type: ADME, Microsome; details: microsomes
[5] = Metabolic stability in mouse liver microsomes assessed as half-life; type: ADME, Microsome; details: microsomes
HepDES19 [6] = experiment: Antiviral activity against HBV infected in human HepDES19 cells assessed reduction of amounts of encapsidated pgRNA 2 uM […] by northern blot hybridization assay; type: functional, cell-based; method in brief: as §1
HepDES19 [7] = experiment: Antiviral activity against HBV infected in human HepDES19 cells assessed as reduction in levels of intracellular core protein 2 uM measured by Western blot assay; type: functional, cell-based
Method in brief: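 HepDES19 cells kept in tetracycline, then switched to tet-free medium to induce pgRNA transcription and HBV DNA replication; tet-maintained cells serve as negative control. Treatment with compound or DMSO started 24 h after tet removal and continued for 6 days. Intracellular core protein was detected by Western blot with an antibody against the C-terminal 14 residues of core, with β-actin as loading control.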

HepDES19 [8] = experiment: Antiviral activity against HBV infected in human HepDES19 cells assessed as reduction of capsid associated HBV DNA 2 uM measured by agarose gel electrophoresis-based particle gel assay; type: functional, cell-based; method in brief: as §2
HepDES19 [9] = experiment: Antiviral activity against HBV infected in human HepDES19 cells assessed as reduction of capsid associated HBV DNA 1 uM measured by agarose gel electrophoresis-based particle gel assay; type: functional, cell-based; method in brief: as §2
[10] = Hepatitis B virus, AML12HBV10, 48 h

Structure (SMILES) | EC50 (Hepatitis B virus; [10]) | CC50 [1] | other results
O=C(Nc1ccc(N2CCOCC2)c(Cl)c1)c1cccc2c1OCCO2 | > 10 µM | > 25 µM | 
C[C@@H](NS(=O)(=O)c1ccc(F)c(C(=O)Nc2ccc(F)c(F)c2)c1)C1CC1 |  |  | Activity (HepDES19 [2]): Active
CC1(C)Cc2cccc(C(=O)Nc3ccc(F)c(Cl)c3)c2O1 | 1.48 µM | > 50 µM | 
O=C(Nc1ccc(F)c(Cl)c1)c1cccc2c1OCC2 | 2.18 µM | 4.6 µM | 
O=C1CCN(C(=O)Nc2ccc(F)c(Cl)c2)C(c2ccccc2)C1 (stereo not drawn) | 5.01 µM | > 100 µM | 
O=C(Nc1cc(F)c(F)c(F)c1)c1cccc2c1OCCO2 | 0.28 µM | > 100 µM | 
O=C1CCN(C(=O)Nc2ccc(F)c(Cl)c2)C2CCCCC12 (stereo in doubt; 61) |  |  | Activity (HepDES19 [2]): Active; Activity (HepDES19 [3]): Active
C[C@@H](NS(=O)(=O)c1cc2c(c(C(=O)Nc3ccc(F)c(Cl)c3)c1)OCCO2)c1ccncc1 | 13.4 µM |  | 
O=C(Nc1ccc(F)c(Cl)c1)c1cccc2c1OC(F)(F)O2 | 0.11 µM | > 100 µM | t1/2 [4]: 16.4 min; t1/2 [5]: 11 min
O=C(Nc1ccc2c(c1)CCC2)c1cccc2c1OCCO2 | > 10 µM | > 50 µM | 
O=C1CCN(C(=O)Nc2ccc(F)c(Cl)c2)c2ccc(Cl)cc21 | 4.83 µM | > 100 µM | 
O=C(NCc1ccc(F)cc1F)c1cccc2c1OCCO2 | 4.62 µM | > 20 µM | 
O=C1CCN(C(=O)Nc2ccc(F)c(Cl)c2)C(Cc2ccccc2)C1 (stereo not drawn) | 5.11 µM | > 20 µM | 
O=C(Nc1ccc(F)c(Cl)c1)c1cccc2nccnc12 | 2.39 µM | > 12.5 µM | 
O=C(Nc1ccc(F)c(Cl)c1)N1CCOc2cccnc21 | > 10 µM | 26.3 µM | 
O=C1CC(c2ccccc2)N(C(=O)Nc2ccc(F)c(Cl)c2)c2ccccc21 (stereo not drawn) | 2.89 µM | > 50 µM | 
COC(=O)C1=C(C)NC(c2ncc(F)cc2F)=N[C@H]1c1ccc(F)cc1Cl |  |  | Activity (HepDES19 [6]): Active; Activity (HepDES19 [7]): Active; Activity (HepDES19 [8]): Active
O=C1CCN(C(=O)Nc2ccc(F)c(C(F)(F)F)c2)[C@@H]2CCCC[C@H]12 | 0.97 µM | > 20 µM | 
O=C1CCC(C(=O)Nc2ccc(F)c(Cl)c2)c2ccccc21 (stereo not drawn) | 1.67 µM | > 100 µM | t1/2 [5]: 5.8 min
O=C(Nc1ccc(F)c(Cl)c1)c1cccc2ccoc12 | 0.73 µM | > 100 µM | t1/2 [4]: 61.2 min; t1/2 [5]: 6 min
O=C1CC2CC1CN2C(=O)Nc1ccc(F)c(Cl)c1 (stereo not drawn) | > 10 µM | > 100 µM | 
O=C1CCN(C(=O)Nc2ncc(F)c(Cl)n2)[C@@H]2CCCC[C@H]12 | > 10 µM | > 50 µM | 
O=C(Nc1ccnc(Cl)c1)c1cccc2c1OCCO2 | 4.65 µM | > 100 µM | 
O=C(Nc1ccc(F)c(Cl)c1)N1CCOc2ccccc21 | 0.52 µM | > 100 µM | t1/2 [4]: 14.7 min; t1/2 [5]: < 4 min
O=C1CCN(C(=O)Nc2cccc(Cl)c2)[C@@H]2CCCC[C@H]12 | 0.22 µM | > 20 µM | 
O=C(CC1COCCO1)Nc1ccc(F)c(Cl)c1 (stereo not drawn) | 5.02 µM | > 100 µM | 
O=C1CCN(C(=O)Nc2ccnc(Cl)n2)[C@@H]2CCCC[C@H]12 | > 10 µM | > 100 µM | 

Structure (SMILES) | EC50 (Hepatitis B virus; [10]) | CC50 [1] | other results
O=C1CC2CCC(C1)N2C(=O)Nc1ccc(F)c(Cl)c1 | > 10 µM | > 100 µM | 
O=C(Nc1ccc(F)c(Cl)c1)c1cccc2c1OCCO2 | 0.2 µM | > 50 µM | t1/2 [4]: 1.7 min; t1/2 [5]: 6.6 min
O=C(Nc1ccc(F)c(Cl)c1)N1CCS(=O)(=O)c2ccccc21 | > 10 µM | > 100 µM | 
N#Cc1cc(NC(=O)N2CCC(=O)[C@H]3CCCC[C@H]32)ccc1F | 0.85 µM | > 20 µM | 
C=C1[C@H](CO)[C@@H](O)C[C@@H]1n1cnc2c(=O)[nH]c(N)nc21 |  |  | Activity (HepDES19 [9]): Active
O=C(Nc1ccc(C(F)(F)F)c(Cl)c1)c1cccc2c1OCCO2 | 1.59 µM | > 50 µM | t1/2 [4]: 44.4 min; t1/2 [5]: 6.9 min
O=C(Nc1ccc2c(c1)OCO2)c1cccc2c1OCCO2 | 4.2 µM | > 100 µM | 
O=C(Nc1cc(Cl)nc(Cl)c1)c1cccc2c1OCCO2 | 6.3 µM | > 33.3 µM | 
O=C(Nc1ccc(F)c(Cl)c1)c1cccc2c1OCCC2 | 0.75 µM | > 12.5 µM | 
O=C(Nc1ccc(F)c(Cl)c1)C1CCCc2ccccc21 (stereo not drawn) | 9.4 µM | 25 µM | 
O=C1CCN(C(=O)Nc2ccc(F)c(Cl)c2)C2CCCCC12 (stereo not drawn) |  |  | EC50 (Hepatitis B virus; aml12hbv10): 1.81 µM; t1/2 [4]: 5 min; t1/2 [5]: 7.8 min
N#Cc1ccc(NC(=O)c2cccc3c2OCCO3)cc1Cl | 3.84 µM | > 50 µM | 
O=C1COc2cccc(C(=O)Nc3ccc(F)c(Cl)c3)c2N1 | > 10 µM | > 50 µM | 
O=C(Nc1ccc(F)c(Cl)c1)c1cccc2cc[nH]c12 | 4.48 µM | > 33.3 µM | 
O=C(Nc1ccc(O)c(Cl)c1)c1cccc2c1OCCO2 | 9.83 µM | > 100 µM | 
O=C1CCN(C(=O)Nc2ccc(F)c(C(F)F)c2)[C@@H]2CCCC[C@H]12 | 0.26 µM | > 20 µM | t1/2 [4]: 69 min; t1/2 [5]: 35 min
O=C(Nc1ccc(F)c(Cl)c1)c1cc(S(=O)(=O)N2CCC(O)CC2)cc2c1OCCO2 | 5.57 µM | > 50 µM | 
O=C1CCN(C(=O)Nc2cc(F)c(F)c(F)c2)[C@@H]2CCCC[C@H]12 | 2.41 µM | > 100 µM | 
O=C1CCCN(C(=O)Nc2ccc(F)c(Cl)c2)c2ccccc21 | > 10 µM | > 100 µM | 
O=C1CCN(C(=O)Nc2ccc(F)c(Cl)c2)c2ccccc21 | 1.32 µM | > 12.5 µM | t1/2 [4]: 47.2 min; t1/2 [5]: 10 min
Cc1cc(NC(=O)N2CCC(=O)[C@H]3CCCC[C@H]32)ccc1F | 0.38 µM | > 20 µM | 
O=C(NC1CC(F)(F)C1)c1cccc2c1OCCO2 | > 10 µM | > 100 µM | 
O=C(Nc1ccc2ncsc2c1)c1cccc2c1OCCO2 | > 10 µM | > 50 µM | 
O=C(Nc1ccc(F)c(Cl)c1)n1[nH]c(=O)c2ccccc21 | > 10 µM | > 100 µM | 
CCC(C)NS(=O)(=O)c1cc2c(c(C(=O)Nc3ccc(F)c(Cl)c3)c1)OCCO2 (stereo not drawn) | 1.64 µM | > 33.3 µM | t1/2 [4]: 37.4 min; t1/2 [5]: 16.4 min
O=C1CCN(C(=O)Nc2ccc(F)c(Cl)c2)C2CCCCC12 (stereo in doubt; 60) |  |  | EC50 (Hepatitis B virus; aml12hbv10): 1.86 µM; t1/2 [4]: 48 min; t1/2 [5]: 7 min
